One may read the inhibition as the change of the read-out against control, counted positive when it falls. As usually defined, the IC50 is the concentration needed to halve the response being measured.

The source of these data is ChEMBL document CHEMBL4393708, “Pyridinylimidazoles as dual glycogen synthase kinase 3β/p38α mitogen-activated protein kinase inhibitors” (Eur J Med Chem, 2019).

SMILES strings stand for the structures.

Data set [1] has as its target High affinity nerve growth factor receptor (Homo sapiens) (UniProt P04629). As to the kind of experiment: Inhibition of human recombinant TRKA at 1 uM using Ulight-Poly GAT[EAY(1:1:1)]n as substrate measured after 10 mins in presence of ATP by LANCE assay relative to control. The essentials:
(§1)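 Kinase panel run by an outside provider (Eurofins Cerep) in a LANCE assay, single test concentration of 1 µM, results as percent inhibition.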
A general note: Time-resolved FRET reads energy transfer from a long-lived donor to a nearby acceptor.

A short description of data set [2]: Ratio of drug concentration in RjOrl:Swiss CD-1 mouse brain at 10 mg/kg, iv to IC50 for p38alpha MAPK (unknown origin). In kind it is ADME, organism-based. The settings on record: in vivo. The essentials:
(§2)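 Adult male mice received a single 10 mg/kg intravenous dose. After the final plasma sample at 2 h, the mice were sacrificed and brains dissected. Brain concentration was measured by LC-MS and related to the in vitro IC50 values for GSK3β and p38α.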

The target of a further data set is CYP1A2 (Homo sapiens, UniProt P05177). As to the kind of experiment: Inhibition of human recombinant CYP1A2 expressed in baculovirus infected insect cells using 3-cyano-7-ethoxycoumarin as substrate at 10 uM in presence of NADPH by fluorimetric analysis relative to control. In kind it is ADME. The settings on record: probe 3-cyano-7-ethoxycoumarin.
Sequence of CYP1A2 (P05177 whole entry): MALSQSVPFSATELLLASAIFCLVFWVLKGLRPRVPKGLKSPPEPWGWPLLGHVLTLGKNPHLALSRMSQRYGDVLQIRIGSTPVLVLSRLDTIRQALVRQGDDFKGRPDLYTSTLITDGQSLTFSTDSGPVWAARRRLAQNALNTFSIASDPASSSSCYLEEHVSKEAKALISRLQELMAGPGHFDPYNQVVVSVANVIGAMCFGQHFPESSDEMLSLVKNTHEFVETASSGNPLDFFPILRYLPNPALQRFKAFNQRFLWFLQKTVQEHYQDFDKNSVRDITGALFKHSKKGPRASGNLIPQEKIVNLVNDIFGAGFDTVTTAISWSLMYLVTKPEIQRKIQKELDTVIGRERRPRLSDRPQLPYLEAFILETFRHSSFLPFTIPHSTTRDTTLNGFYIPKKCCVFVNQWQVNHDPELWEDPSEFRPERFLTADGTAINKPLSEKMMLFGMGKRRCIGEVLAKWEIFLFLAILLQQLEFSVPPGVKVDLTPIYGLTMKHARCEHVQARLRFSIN
Data set [3] has as its target Fibroblast growth factor receptor 3 (Homo sapiens) (UniProt P22607). Description: Inhibition of human recombinant FGFR3 at 1 uM using Ulight-CAGAGAIETDKEYYTVKD as substrate measured after 90 mins in presence of ATP by LANCE assay relative to control. The gist of the method:
as §1

Data set [4] has as its target Hepatocyte growth factor receptor (Homo sapiens) (UniProt P08581). As to the kind of experiment: Inhibition of human recombinant MET at 1 uM using Ulight-CAGAGAIETDKEYYTVKD as substrate measured after 60 mins in presence of ATP by LANCE assay relative to control. The gist of the method: as §1
For data set [5], the target named is Protein kinase C beta type (Homo sapiens) (UniProt P05771). Description: Inhibition of human recombinant PKCbeta at 1 uM using CREBtide as substrate measured after 15 mins in presence of ATP by LANCE assay relative to control. The gist of the method: as §1
Sequence of Protein kinase C beta type (Homo sapiens) (P05771 2-671 limits assumed): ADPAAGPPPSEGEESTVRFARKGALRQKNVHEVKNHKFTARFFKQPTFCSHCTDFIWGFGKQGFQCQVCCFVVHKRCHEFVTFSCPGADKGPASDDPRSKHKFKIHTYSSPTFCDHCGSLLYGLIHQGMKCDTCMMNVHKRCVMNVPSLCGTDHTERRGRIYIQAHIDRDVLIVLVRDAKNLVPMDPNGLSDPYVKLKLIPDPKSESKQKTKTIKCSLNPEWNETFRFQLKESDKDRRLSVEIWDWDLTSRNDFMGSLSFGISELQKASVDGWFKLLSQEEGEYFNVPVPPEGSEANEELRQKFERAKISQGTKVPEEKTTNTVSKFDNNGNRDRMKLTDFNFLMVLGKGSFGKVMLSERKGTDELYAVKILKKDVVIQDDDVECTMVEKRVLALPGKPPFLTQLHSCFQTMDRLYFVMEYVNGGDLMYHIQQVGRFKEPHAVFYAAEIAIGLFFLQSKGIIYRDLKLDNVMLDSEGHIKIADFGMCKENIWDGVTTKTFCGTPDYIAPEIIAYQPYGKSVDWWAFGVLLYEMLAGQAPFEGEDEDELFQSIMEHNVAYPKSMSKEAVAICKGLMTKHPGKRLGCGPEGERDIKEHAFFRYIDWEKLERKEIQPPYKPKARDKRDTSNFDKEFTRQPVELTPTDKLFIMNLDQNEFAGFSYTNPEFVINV
The target in data set [6] is Serine/threonine-protein kinase Nek2 (Homo sapiens) (UniProt P51955). As to the kind of experiment: Inhibition of human recombinant NEK2 at 1 uM using Ulight-FLGFTYVAP as substrate measured after 60 mins in presence of ATP by LANCE assay relative to control. The essentials: as §1
The target of data set [7] is Mitogen-activated protein kinase 8 (Homo sapiens) (UniProt P45983). Description: Inhibition of human recombinant JNK1 at 1 uM using Ulight-CFFKNIVTPRTPPPSQGK-amide as substrate measured after 60 mins in presence of ATP by LANCE assay relative to control. The gist of the method:
as §1

Data set [8] addresses Glycogen synthase kinase-3 beta (Homo sapiens, UniProt P49841). Description: Competitive inhibition of human recombinant full length GSK3beta using YRRAAVPPSPSLSRHSSPHQ(pS)EDEEE as substrate preincubated with enzyme for 10 mins followed by substrate and 25 uM ATP addition measured after 60 mins by ADP-Glo luminescence assay. The essentials:
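Compounds in serial dilutions were preincubated with kinase for 10 min at rt. Substrate/ATP was then added and the reaction ran 60 min at rt. ADP-Glo reagent 60 min, detection reagent 30 min, then luminescence read (500 ms integration).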
On the technique in general: ADP-Glo first removes unused ATP, then detects ADP through luciferase.

Data set [9] is described as follows: Ratio of drug concentration in RjOrl:Swiss CD-1 mouse brain at 10 mg/kg, iv to IC50 for human recombinant full length GSK3beta. It counts as ADME, organism-based. The settings on record: in vivo. The essentials: as §2
Data set [10] concerns the target Vascular endothelial growth factor receptor 2 (Homo sapiens) (UniProt P35968). As to the kind of experiment: Inhibition of human recombinant KDR at 1 uM using Ulight-CAGAGAIETDKEYYTVKD as substrate measured after 60 mins in presence of ATP by LANCE assay relative to control. The gist of the method: as §1
Data set [11] deals with Mitogen-activated protein kinase 14 (Homo sapiens, UniProt Q16539). Description: Inhibition of p38alpha MAPK (unknown origin) using ATF-2 as substrate after 1 hr by ELISA. (In an ELISA, binding on a coated surface is turned into a signal by an enzyme label.)
Sequence of Mitogen-activated protein kinase 14 (Q16539 whole entry): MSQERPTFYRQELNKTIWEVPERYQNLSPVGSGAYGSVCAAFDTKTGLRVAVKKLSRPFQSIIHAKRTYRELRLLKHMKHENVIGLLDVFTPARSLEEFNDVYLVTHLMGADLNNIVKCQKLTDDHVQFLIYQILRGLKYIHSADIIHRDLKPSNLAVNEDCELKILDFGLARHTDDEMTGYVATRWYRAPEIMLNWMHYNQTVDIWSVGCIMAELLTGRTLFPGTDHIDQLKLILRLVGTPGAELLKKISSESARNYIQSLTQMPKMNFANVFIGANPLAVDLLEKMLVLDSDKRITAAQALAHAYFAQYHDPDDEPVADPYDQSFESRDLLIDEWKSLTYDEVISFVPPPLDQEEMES
Data set [12] has as its target Glycogen synthase kinase-3 alpha (Homo sapiens, UniProt P49840). As to the kind of experiment: Inhibition of human recombinant full length GSK3alpha using YRRAAVPPSPSLSRHSSPHQ(pS)EDEEE as substrate preincubated with enzyme for 10 mins followed by substrate and 25 uM ATP addition measured after 60 mins by ADP-Glo luminescence assay. The gist of the method:
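Recombinant human GSK3α at 0.50 ng/µL, 25 µM ATP, 0.2 µg/µL substrate G50-58, serial compound dilutions. Kinase was preincubated with compound 10 min at rt, then run 60 min at rt after substrate/ATP addition. ADP-Glo reagent 60 min, detection reagent 30 min, luminescence read. Uninhibited-kinase and ATP/substrate-only controls were included.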

Data set [13] has as its target Mitogen-activated protein kinase 1 (Homo sapiens) (UniProt P28482). As to the kind of experiment: Inhibition of human recombinant ERK2 at 1 uM using Ulight-CFFKNIVTPRTPPPSQGK-amide as substrate measured after 15 mins in presence of ATP by LANCE assay relative to control. The essentials: as §1
Data set [14] addresses MAP kinase-activated protein kinase 2 (Homo sapiens) (UniProt P49137). As to the kind of experiment: Inhibition of human recombinant MAPKAPK2 at 1 uM using CREBtide as substrate measured after 15 mins in presence of ATP by LANCE assay relative to control. The essentials: as §1
Data set [15] in a line: Metabolic stability in human liver microsomes assessed as parent compound remaining after 60 mins by LC-MS analysis relative to control. It counts as ADME, Microsome. The note with it: read-out: Stability.
In data set [16] the target is Ephrin type-B receptor 4 (Homo sapiens) (UniProt P54760). Description: Inhibition of human recombinant EPHB4 at 1 uM using Ulight-TK peptide as substrate measured after 90 mins in presence of ATP by LANCE assay relative to control. The gist of the method: as §1
Data set [17] can be described thus: Metabolic stability in human liver microsomes assessed as parent compound remaining after 20 mins by LC-MS analysis relative to control. In kind it is ADME, Microsome. The settings on record: read-out: Stability.
Data set [18] addresses Serine/threonine-protein kinase PAK 4 (Homo sapiens) (UniProt O96013). Description: Inhibition of human recombinant PAK4 at 1 uM using Ulight-RRRSLLE as substrate measured after 30 mins in presence of ATP by LANCE assay relative to control. The essentials:
as §1

Data set [19] addresses RAC-alpha serine/threonine-protein kinase (Homo sapiens) (UniProt P31749). As to the kind of experiment: Inhibition of recombinant human AKT1 at 1 uM using CREBtide as substrate measured after 60 mins in presence of ATP by LANCE assay relative to control.
Data set [20] has as its target Insulin receptor (Homo sapiens) (UniProt P06213). Description: Inhibition of human recombinant IR at 1 uM using Ulight-Poly GAT[EAY(1:1:1)]n as substrate measured after 10 mins in presence of ATP by LANCE assay relative to control. The essentials: as §1
Data set [21] can be described thus: Drug uptake in RjOrl:Swiss CD-1 mouse brain at 10 mg/kg, iv administered as single dose measured after 2 hrs by LC-MS analysis. In kind it is ADME, organism-based. The settings on record: read-out: Drug uptake. The gist of the method: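 Adult male RjOrl:Swiss CD-1 mice got one intravenous dose of 10 mg/kg. Plasma was sampled at 10, 30 and 120 min. After the last sample the mice were sacrificed and brains dissected. Blood and brain samples were prepared and analysed by LC-MS for parent and sulfoxide metabolite; brain levels reported as ng/g.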

Sequence of Hepatocyte growth factor receptor (Homo sapiens) (P08581 whole entry): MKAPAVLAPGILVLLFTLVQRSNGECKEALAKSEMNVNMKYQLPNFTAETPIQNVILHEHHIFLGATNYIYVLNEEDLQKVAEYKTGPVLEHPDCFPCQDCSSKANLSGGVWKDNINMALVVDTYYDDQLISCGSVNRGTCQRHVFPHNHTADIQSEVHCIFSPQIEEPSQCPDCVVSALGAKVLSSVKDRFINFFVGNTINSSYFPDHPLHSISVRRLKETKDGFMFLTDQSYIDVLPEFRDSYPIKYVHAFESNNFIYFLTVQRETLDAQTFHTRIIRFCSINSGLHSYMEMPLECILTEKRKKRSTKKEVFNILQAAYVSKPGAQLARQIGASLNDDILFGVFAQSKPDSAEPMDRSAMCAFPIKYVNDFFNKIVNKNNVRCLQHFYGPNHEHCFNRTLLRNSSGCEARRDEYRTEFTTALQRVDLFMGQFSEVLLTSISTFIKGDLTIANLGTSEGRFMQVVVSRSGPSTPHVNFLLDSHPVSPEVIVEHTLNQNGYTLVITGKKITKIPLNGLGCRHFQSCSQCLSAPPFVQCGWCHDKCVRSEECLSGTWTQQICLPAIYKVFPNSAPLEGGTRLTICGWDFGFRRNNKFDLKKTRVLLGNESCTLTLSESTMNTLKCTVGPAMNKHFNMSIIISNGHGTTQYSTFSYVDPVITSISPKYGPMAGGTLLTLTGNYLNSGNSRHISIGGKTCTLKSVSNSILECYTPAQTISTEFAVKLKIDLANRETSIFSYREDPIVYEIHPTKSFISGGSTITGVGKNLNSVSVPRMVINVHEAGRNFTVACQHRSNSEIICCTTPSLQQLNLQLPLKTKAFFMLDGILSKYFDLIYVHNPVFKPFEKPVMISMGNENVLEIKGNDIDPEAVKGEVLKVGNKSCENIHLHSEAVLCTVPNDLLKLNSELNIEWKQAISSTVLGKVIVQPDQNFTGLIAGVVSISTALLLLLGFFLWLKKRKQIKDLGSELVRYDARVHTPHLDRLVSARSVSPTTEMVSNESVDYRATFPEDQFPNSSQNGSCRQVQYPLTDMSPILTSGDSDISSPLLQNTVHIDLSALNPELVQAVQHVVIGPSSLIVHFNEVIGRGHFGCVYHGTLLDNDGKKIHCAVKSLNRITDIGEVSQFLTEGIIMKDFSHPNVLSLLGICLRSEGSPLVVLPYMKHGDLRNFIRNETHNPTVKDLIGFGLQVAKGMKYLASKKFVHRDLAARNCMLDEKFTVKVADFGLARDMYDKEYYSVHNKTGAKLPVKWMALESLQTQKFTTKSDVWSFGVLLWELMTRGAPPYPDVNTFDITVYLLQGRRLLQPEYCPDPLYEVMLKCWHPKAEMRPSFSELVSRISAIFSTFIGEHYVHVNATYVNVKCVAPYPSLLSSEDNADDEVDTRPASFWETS
Sequence of Serine/threonine-protein kinase PAK 4 (Homo sapiens) (O96013 whole entry, looked up): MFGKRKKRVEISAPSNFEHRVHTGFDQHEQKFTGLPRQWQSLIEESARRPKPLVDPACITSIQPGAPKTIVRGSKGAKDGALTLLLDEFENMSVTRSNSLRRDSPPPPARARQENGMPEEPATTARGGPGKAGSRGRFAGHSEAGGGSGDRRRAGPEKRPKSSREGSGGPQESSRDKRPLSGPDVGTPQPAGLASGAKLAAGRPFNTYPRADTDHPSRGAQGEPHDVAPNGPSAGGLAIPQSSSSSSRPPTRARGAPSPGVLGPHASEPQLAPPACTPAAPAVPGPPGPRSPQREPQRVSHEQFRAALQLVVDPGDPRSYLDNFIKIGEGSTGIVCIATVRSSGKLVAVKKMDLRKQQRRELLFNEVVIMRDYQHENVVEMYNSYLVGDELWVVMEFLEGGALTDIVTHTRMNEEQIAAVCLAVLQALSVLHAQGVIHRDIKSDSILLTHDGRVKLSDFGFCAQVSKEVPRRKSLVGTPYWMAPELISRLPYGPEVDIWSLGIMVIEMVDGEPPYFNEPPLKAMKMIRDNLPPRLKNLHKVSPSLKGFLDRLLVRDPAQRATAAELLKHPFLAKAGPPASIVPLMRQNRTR
Sequence of High affinity nerve growth factor receptor (Homo sapiens) (P04629 33-796 limits assumed): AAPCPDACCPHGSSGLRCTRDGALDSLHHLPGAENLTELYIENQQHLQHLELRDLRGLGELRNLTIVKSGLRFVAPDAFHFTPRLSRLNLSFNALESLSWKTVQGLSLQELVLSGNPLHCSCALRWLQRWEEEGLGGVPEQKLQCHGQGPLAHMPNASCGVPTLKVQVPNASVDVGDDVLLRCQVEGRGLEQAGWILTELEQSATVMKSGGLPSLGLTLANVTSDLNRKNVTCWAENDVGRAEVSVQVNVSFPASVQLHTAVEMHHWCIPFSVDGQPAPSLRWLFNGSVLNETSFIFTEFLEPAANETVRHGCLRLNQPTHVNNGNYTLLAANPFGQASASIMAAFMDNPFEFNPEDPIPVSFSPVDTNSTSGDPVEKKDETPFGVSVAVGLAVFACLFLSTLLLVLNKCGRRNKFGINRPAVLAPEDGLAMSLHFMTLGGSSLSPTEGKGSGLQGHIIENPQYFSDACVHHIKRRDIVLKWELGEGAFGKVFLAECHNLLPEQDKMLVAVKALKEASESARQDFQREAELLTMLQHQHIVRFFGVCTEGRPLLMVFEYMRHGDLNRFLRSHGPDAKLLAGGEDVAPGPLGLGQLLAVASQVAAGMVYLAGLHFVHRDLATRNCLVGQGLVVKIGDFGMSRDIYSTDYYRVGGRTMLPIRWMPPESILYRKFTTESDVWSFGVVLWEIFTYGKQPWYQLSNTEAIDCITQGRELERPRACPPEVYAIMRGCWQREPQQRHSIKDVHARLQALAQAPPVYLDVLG
Sequence of RAC-alpha serine/threonine-protein kinase (Homo sapiens) (P31749 whole entry): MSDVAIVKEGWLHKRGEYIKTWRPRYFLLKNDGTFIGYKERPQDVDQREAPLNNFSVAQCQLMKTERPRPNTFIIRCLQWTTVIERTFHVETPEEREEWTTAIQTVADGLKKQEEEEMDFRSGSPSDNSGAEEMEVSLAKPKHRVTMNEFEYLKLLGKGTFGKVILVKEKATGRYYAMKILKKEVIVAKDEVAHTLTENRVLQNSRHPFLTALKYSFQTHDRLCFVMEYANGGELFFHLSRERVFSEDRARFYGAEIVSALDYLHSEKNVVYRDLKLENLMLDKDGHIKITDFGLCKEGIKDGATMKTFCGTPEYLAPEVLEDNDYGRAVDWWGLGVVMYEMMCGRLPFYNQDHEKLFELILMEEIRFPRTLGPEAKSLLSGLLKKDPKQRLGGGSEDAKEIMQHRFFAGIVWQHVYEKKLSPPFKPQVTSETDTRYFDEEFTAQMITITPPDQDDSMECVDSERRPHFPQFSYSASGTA

Turning to `CCc1nc(-c2ccc(F)cc2)c(-c2ccnc(NC(=O)C3CC3)c2)[nH]1`, the inhibition in data set [1] is 10.6%; in data set [3], 64.5%; in [4], 54.9%; in data set [5], 10.7%; in data set [6] it was -1.98%; in data set [7], 78.3%. Besides, the inhibition in data set [10] is 98.7%; in data set [13], 10.9%; in [14], -4.86%; in data set [16], 94.7%; in [18], 4.82%; in [19], 2.06%. Besides, the inhibition in data set [20] is 4.24%. The values for the Ratio in data set [2] and in data set [9] were 2.5 and 1.1, respectively. Besides, the inhibition at 10 µM on CYP1A2 amounted to 83.6%. In addition, the results for the IC50 in data set [8], in data set [11] and in [12] were 35 to 45.6 nM, 16 nM and 301 nM, respectively. In addition, the remaining at 1 h in data set [15] turned out to be 95.2%. For the same compound, in data set [17], the remaining at 20 min is 93.4%. For the same compound, the concentration at 2 h in data set [21] is 13.3 ng/g.
